Sampled rows, rich in hits. Any-hit rate of the full collection: about 2.3%.
XiGFP reactiv: activators of X-chromosome reactivation in mouse fibroblasts; XiGFP mouse fibroblasts, % GFP-positive cells imaging, 3 d; cells co-treated with 5-aza-dC sensitizer; scaled so ellipticine positive control = 100%; activation, % at 7.58 µM; 360,000 tested, 0.055% active; AID 743238;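 active = mean normalized replicate activation at least 10% and every replicate at or above 10%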;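 note: 0% = median of on-plate neutral control wells and 100% = ellipticine 6 µM median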
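Assay system: SV40-immortalized XiGFP fibroblast cells, line 68-5-11; buffer or medium: DMEM plus 5-aza-dC sensitizer; compound: one concentration, pinned; timing: compounds 3 days, fix/stain 15 min at room temperature; benchmarks: positive control ellipticine, 6 µM final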
FN deposit inh: fibronectin deposition inhibition; AH1F fibroblasts, Alexa488-fibronectin deposition fluorescence, overnight; inhibition, % at 12.6 µM; 350,000 tested, 0.086% active; AID 743247;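 active = mean inhibition across replicates of 30% or more, regardless of how many single replicates reach that level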;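 note: positive control wells lacked labelled fibronectin entirely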
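Material: AH1F fibroblast monolayer depositing Alexa488-labelled fibronectin into matrix | Input: 10000 AH1F cells/well | Medium: DMEM plus 2% serum, read in PBS | Reagent: Alexa488-fibronectin, 24 nM final in well | Compound dosing: One dose per compound, pinned | Schedule: 1 h adhesion, overnight exposure | Measured by: Fluorescence at 485 nm excitation, 525 nm emission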
TROY signal inh: blocks TROY-dependent signaling in reporter cells. Q293 LMP1-TROYcd NF-kB luciferase reporter, 4 h. inhibition, % at 10 µM. 360,000 tested, 0.98% active. AID 1347056;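 active = compounds whose plate-normalised and pattern-corrected inhibition of the luciferase reporter signal at the single screening dose is 50% or more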
EWS-Fli block: inhibitors of EWS/Fli oncoprotein transcriptional activity | A673 NR0B1-luciferase reporter, viability-normalised | inhibition, % at 12.6 µM | 350,000 tested, 0.67% active;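 active = mean inhibition of at least 50% after viability correction, with every replicate also passing that limit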;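 note: firefly luciferase signal divided by Alamar Blue viability fluorescence both relative to DMSO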
LGR2 antag: blocks bursicon-induced cAMP signaling via Drosophila LGR2; HEK293 LGR2, CRE-luciferase, bursicon-stimulated, 4 h; inhibition, % at 9.99 µM; 380,000 tested, 0.35% active;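 active = drop in luminescence signal, shown as inhibition above about 50% in the replicate tests, limit read from the data, passing the limit was not always enough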;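 note: agonist challenge used bursicon conditioned medium at about half maximal strength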
TWEAK Fn14 block: blocks TWEAK-Fn14 interaction in a reporter cell assay; TWEAK-stimulated Fn14 reporter cells, luciferase luminescence, 8 h; inhibition, % at 10 µM; 360,000 tested, 2% active; AID 1159606; in the data active = inhibition above about 50%
An asterisk follows results filed as active; · = no result shown.

SMILES | XiGFP reactiv | FN deposit inh | TROY signal inh | EWS-Fli block | LGR2 antag | TWEAK Fn14 block
CCOc1cccc(C(=O)Nc2ccc3c(c2)OCCO3)c1 | 0.2 | -4.5 | 7.8 | -15.0 | 32.7 | 32.1
COc1ccccc1/C=C/c1nc2ccccc2c(=O)o1 | 0.1 | 19.7 | -14.3 | -111.2 | 1.6 | 26.5
Cc1cccc(C)c1NC(=O)c1nc(S(=O)(=O)Cc2ccccc2)ncc1Cl | 0.0 | 4.1 | 52.6* | 73.0* | 19.0 | 74.5*
Cc1c(C)c2ccc(OCC(=O)Nc3nccs3)cc2oc1=O | 0.0 | 1.4 | 47.6 | · | 55.5* | 90.5*
CCOC(=O)c1cnc(Nc2nc3ccccc3o2)nc1C | · | -2.9 | 56.1* | · | 82.2* | 93.5*
COc1ccc(NC(=O)/C(Cl)=C(/Cl)S(=O)(=O)Cc2ccc(C)cc2)cn1 | · | · | 85.5* | · | · | 103.0*
O=C(O)C[C@@H]1C=C[C@H](NC(=O)Nc2cc(F)ccc2F)[C@H](CO)O1 | 0.4 | -18.0 | · | 9.0 | -21.8 | ·
C[C@H]1CN([C@@H](C)CO)C(=O)Cc2cc(NC(=O)Nc3ccc4c(c3)OCO4)ccc2O[C@H]1CN(C)S(=O)(=O)c1ccc(Cl)cc1 | -0.1 | -24.3 | · | 58.4* | 8.2 | ·
CCS(=O)(=O)Nc1ccc2c(c1)C(=O)N(C)C[C@H](OC)[C@@H](C)CN[C@H](C)CO2 | 0.2 | · | · | · | 9.8 | ·
CC(=O)C(=Cc1ccc(-c2ccccc2)cc1)C(=O)c1ccccc1 | 0.0 | -8.4 | 11.4 | -6.5 | 8.0 | 55.2*
Cc1ccc(-c2csc(=Nc3cccnc3)n2CCCn2ccnc2)cc1C | -0.1 | -2.1 | 50.6* | -3.9 | · | 84.4*
Cc1ccc(S(=O)(=O)N(C)C[C@H]2Oc3ccc(NC(=O)Nc4ccc5c(c4)OCO5)cc3CC(=O)N([C@@H](C)CO)C[C@H]2C)cc1 | -0.8 | · | · | 2.6 | 11.4 | ·
Cc1noc(C)c1S(=O)(=O)Nc1ccc2c(c1)C(=O)N([C@H](C)CO)C[C@@H](C)[C@H](CN(C)C(=O)c1ccccc1)OCCCC[C@@H](C)O2 | 0.2 | -2.5 | · | 5.3 | 1.1 | ·
COc1ccc(S(=O)(=O)Nc2cccc3c2O[C@@H](CN(C)Cc2ccncc2)[C@@H](C)CN([C@@H](C)CO)C3=O)cc1 | 0.2 | · | · | 17.3 | 7.5 | ·
CN=CC1=C(O)c2ccccc2C1=O | · | -4.4 | 30.3 | · | · | -4.7
O=S(=O)(Nc1cccc2cccnc12)c1ccccc1 | 1.5 | 11.0 | 28.6 | 70.5* | 2.9 | 100.9*
COc1ccccc1-c1ccc(C2[C@@H]3CN(S(=O)(=O)c4ccccc4)C[C@H]2N3)cc1 (stereo partly specified) | 0.1 | -2.2 | · | 53.3* | -15.0 | ·
COc1ccc(-c2csc(NC(=S)NC(=O)/C=C/c3ccc(C(C)C)cc3)n2)cc1OC | 0.0 | · | 69.8* | · | 10.2 | 65.6*
O[C@H]1CN(CC2CCCCC2)[C@@H](c2ccc(Cl)cc2)C[C@@H]1n1cc(-c2ccc(F)cc2)nn1 | -0.1 | -13.7 | 10.1 | 6.1 | 4.7 | 50.2*
Cc1ccc(C(=O)NNC(=O)CCCN2C(=O)/C(=C/c3ccccc3Cl)SC2=S)cc1 | 0.0 | -0.1 | 34.3 | 30.8 | 9.2 | 48.4
O=C(c1ccc2c(=O)n(Cc3ccc(Cl)cc3)c(=S)[nH]c2c1)N1CCOCC1 | 0.3 | -2.4 | 43.7 | · | 11.7 | 75.0*
CCCNC(=O)N1[C@H](CO)[C@H]2c3ccccc3N(C(=O)NC(C)C)C[C@H]21 | 0.1 | -1.4 | · | -189.2 | -1.8 | ·
O=C(N[C@@H]1CC[C@@H](CCNC(=O)C2CCCCC2)O[C@H]1CO)c1ccccn1 | 0.0 | 7.3 | · | 3.4 | 5.4 | ·
C[C@H](O)C#Cc1cnc2c(c1)C(=O)N([C@H](C)CO)C[C@H](C)[C@@H](CN(C)C(=O)Nc1ccc(C(F)(F)F)cc1)O2 | -0.1 | -2.4 | · | -10.7 | 4.7 | ·

Bioassay records as filed in PubChem BioAssay.
